Experimental data: ChEMBL document CHEMBL4622996, “Discovery of Vixotrigine: A Novel Use-Dependent Sodium Channel Blocker for the Treatment of Trigeminal Neuralgia” (ACS Med Chem Lett, 2020)
Activity calls are given as the source filed them. The calls are words filed in the database; no cut-off is given here.

Key:
[1] = target: T1, Sodium channel protein type 3 subunit alpha (Homo sapiens, UniProt Q9NY46); test: Inhibition of Nav1.3 (unknown origin) expressed in HEK293 cells assessed as 15% inhibition of sodium current incubated for 3 to 3.5 mins by electrophysiology assay; format: cell-based
Method in brief: (§1)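 HEK293 cells stably expressing NaV1.3, grown in DMEM-F12 with 10% FBS at 37 °C, dissociated at 50–70% confluency; IonWorksHT planar patch clamp at 21–23 °C, amphotericin perforated access; intracellular K-gluconate 100, KCl 40, MgCl2 3.2, EGTA 3, HEPES 5 mM, pH 7.3.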
Target sequence in this assay (Q9NY46 whole entry, looked up): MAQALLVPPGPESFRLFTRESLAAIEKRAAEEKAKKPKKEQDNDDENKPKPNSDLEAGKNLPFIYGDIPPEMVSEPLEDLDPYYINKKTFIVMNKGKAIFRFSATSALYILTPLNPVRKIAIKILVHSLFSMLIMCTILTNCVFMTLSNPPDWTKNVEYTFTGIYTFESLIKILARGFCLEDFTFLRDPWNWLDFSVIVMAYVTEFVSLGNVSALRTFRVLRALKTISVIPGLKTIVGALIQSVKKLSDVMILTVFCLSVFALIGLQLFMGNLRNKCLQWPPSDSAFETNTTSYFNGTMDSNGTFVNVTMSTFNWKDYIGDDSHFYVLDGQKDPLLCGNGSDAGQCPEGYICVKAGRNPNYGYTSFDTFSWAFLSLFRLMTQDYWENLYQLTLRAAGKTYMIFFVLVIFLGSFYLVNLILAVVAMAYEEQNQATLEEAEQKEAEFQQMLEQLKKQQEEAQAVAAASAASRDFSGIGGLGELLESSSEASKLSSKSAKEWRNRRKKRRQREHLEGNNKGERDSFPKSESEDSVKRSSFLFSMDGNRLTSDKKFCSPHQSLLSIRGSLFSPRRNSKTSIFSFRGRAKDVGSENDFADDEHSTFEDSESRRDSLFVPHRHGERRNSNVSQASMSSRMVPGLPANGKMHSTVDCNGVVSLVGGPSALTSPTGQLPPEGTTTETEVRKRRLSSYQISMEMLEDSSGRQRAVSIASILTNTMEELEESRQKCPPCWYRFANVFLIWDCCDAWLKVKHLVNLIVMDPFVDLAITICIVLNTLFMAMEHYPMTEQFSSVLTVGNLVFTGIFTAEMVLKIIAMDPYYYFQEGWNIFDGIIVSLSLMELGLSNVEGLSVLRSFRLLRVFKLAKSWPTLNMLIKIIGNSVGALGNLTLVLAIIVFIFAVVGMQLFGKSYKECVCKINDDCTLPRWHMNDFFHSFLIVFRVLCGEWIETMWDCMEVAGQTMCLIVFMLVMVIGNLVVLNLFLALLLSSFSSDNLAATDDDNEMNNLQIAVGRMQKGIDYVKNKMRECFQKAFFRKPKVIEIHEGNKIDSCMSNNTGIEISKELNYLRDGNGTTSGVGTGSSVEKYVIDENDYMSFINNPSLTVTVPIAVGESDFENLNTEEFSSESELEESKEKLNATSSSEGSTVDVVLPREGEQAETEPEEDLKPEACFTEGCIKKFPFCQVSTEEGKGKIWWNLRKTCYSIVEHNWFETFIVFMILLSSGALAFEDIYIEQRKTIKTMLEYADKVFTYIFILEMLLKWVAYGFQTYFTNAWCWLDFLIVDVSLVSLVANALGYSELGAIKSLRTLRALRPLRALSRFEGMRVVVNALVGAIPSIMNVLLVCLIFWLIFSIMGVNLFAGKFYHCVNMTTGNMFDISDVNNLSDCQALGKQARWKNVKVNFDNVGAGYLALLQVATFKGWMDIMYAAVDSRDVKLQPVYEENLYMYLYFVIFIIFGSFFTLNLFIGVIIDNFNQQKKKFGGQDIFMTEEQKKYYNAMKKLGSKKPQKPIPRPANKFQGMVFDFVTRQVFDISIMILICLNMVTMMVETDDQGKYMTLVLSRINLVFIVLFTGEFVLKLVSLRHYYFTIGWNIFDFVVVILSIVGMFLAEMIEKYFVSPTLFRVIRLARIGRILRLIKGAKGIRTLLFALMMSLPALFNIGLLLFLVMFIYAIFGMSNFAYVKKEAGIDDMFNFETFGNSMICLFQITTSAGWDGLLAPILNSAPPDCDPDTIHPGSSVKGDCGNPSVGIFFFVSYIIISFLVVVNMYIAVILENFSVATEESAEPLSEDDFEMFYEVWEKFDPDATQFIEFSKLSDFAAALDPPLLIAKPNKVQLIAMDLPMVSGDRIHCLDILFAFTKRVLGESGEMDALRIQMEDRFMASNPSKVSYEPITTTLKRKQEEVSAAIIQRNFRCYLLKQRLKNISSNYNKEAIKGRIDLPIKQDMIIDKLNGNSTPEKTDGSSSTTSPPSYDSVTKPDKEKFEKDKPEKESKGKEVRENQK

[2] = target: T1, Sodium channel protein type 3 subunit alpha; test: Inhibition of Nav1.3 (unknown origin) expressed in HEK293 cells assessed as inhibition of sodium current incubated for 3 to 3.5 mins by electrophysiology assay; format: cell-based; method in brief: as §1
Target sequence in this assay (Q9NY46 whole entry): as the sequence (Q9NY46 whole entry, looked up) above

Homo sapiens = organism: Homo sapiens; test: Selectivity ratio of UD15 to IC50 of Nav1.3 (unknown origin) expressed in HEK293 cells; format: cell-based
[3] = target: Voltage-gated inwardly rectifying potassium channel KCNH2 (Homo sapiens, UniProt Q12809); test: Inhibition of human ERG; conditions: for inhibition (INH): human
Voltage-gated inwardly rectifying potassium channel KCNH2, sequence (Q12809 whole entry): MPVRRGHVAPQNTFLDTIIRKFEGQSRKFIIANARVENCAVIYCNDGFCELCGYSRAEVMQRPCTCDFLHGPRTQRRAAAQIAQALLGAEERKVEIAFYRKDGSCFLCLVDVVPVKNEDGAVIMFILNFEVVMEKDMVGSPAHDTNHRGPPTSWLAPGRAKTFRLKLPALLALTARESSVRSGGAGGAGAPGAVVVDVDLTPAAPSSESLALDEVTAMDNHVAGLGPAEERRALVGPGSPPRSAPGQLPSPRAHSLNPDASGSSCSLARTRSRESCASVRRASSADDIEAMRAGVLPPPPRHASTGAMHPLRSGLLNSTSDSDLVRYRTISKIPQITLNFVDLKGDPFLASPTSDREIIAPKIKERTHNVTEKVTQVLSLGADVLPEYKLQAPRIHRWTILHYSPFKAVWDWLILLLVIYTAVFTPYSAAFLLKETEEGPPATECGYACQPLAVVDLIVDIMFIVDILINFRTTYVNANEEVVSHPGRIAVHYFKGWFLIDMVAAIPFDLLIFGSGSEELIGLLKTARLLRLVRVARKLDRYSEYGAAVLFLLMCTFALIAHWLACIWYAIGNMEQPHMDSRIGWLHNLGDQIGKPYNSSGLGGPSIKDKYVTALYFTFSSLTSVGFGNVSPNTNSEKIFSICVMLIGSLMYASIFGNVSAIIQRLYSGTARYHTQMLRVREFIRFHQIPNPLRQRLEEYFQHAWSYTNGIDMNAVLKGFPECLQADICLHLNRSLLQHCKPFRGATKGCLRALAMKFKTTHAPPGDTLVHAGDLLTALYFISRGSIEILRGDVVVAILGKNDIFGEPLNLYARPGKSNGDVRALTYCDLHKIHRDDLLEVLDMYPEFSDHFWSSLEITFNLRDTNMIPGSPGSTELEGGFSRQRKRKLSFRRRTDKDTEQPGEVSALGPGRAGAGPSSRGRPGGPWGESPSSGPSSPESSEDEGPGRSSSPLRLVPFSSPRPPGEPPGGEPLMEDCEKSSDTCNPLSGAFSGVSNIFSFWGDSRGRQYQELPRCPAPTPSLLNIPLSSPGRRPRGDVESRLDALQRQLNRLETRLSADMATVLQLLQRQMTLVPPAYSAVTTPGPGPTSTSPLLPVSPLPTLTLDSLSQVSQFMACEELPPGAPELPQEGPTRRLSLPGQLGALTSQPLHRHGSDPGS

[4] = Fraction unbound in rat brain; format: ADME, tissue-based
[5] = Fraction unbound in rat plasma; format: ADME, cell-free
[6] = Total blood clearance in rat blood at 0.5 mg/kg, iv; format: ADME, organism-based
[7] = Oral bioavailability in rat at 3 mg/kg; format: ADME, organism-based; conditions: in vivo
[8] = Ratio of drug level in brain to blood in rat; format: ADME, tissue-based; conditions: read-out: Kbb
[9] = Fraction unbound in rat blood; format: ADME, tissue-based
Rattus norvegicus = test: Antinociceptive activity in rat model of chronic constriction injury-induced neuropathic pain assessed as inhibition of CCI-induced mechanical allodynia at 30 mg/kg, po BID administered 22 days post surgery and measured on day 1, 6 and 8; format: functional, organism-based
Method in brief: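 Chronic constriction injury model of neuropathic pain. Dosed orally twice daily as the positive-control arm of a study that also tested 0.5 and 5 mg/kg oral BID groups. Dosing started during day 22. Mechanical allodynia was measured on dosing days 1, 6 and 8.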

Structure (SMILES)	log(activity) [1]	IC50 [2]	Selectivity ratio (Homo sapiens)	IC50 [3]	other results
NC(=O)[C@@H]1CC[C@H](c2ccc(Oc3cccc(F)c3)cc2)N1	-5.5	100 µM	29	7.94 µM	
NC(=O)[C@H]1CC[C@@H](c2ccc(OCc3ccccc3F)cc2)N1	-5.4	63.1 µM		10 µM	
NC(=O)[C@H]1CCC[C@@H](c2ccc(OCc3cccc(F)c3)cc2)N1 (stereo in doubt)	-5.4	39.8 µM	11	3.16 µM	
CC(C(N)=O)N1CCOc2cc(OCc3ccccc3F)ccc2C1 (configuration not stated)	-4.6	> 63.1 µM			
NC(=O)[C@@H]1CSc2cc(OCc3ccccc3F)ccc2CN1	-4.7	> 100 µM			
NC(=O)[C@@H]1CCC[C@H](c2ccc(OCc3cccc(F)c3)cc2)N1 (stereo in doubt)	-5.4	39.8 µM	7	31.6 µM	fraction unbound [4]: 0.01; fraction unbound [5]: 0.04
O=C1NCCC1NCc1ccc(OCc2ccccc2F)cc1 (configuration not stated)	-4.8	126 µM	8		
NC(=O)[C@@H]1CC[C@H](c2ccc(Oc3ccc(F)cc3)cc2)N1	-5.3	> 100 µM		5.01 µM	fraction unbound [4]: 0.016; fraction unbound [5]: 0.11
O=C1CN(Cc2ccc(OCc3ccccc3F)cc2)CCN1		> 79.4 µM			
NC(=O)CNCc1ccc(OCc2ccccc2F)cc1	-5.4	50.1 µM	11		
CNC(=O)[C@@H]1CC[C@H](c2ccc(OCc3ccccc3F)cc2)N1	-5.3	> 63.1 µM		25.1 µM	fraction unbound [4]: 0.015
NC(=O)[C@@H]1CC[C@H](c2ccc(Oc3ccccc3)cc2)N1	-5.4	100 µM	31	12.6 µM	clearance [6]: 40 mL/min/kg; bioavailability [7]: 25%; Kp [8]: 4.8
NC(=O)CNC1CCc2cc(OCc3ccccc3F)ccc21 (configuration not stated)	-5.5	31.6 µM	1.3		inhibition (INH) [3]: Active
N#Cc1ccccc1Oc1ccc([C@H]2CC[C@@H](C(N)=O)N2)cc1	-4.6	> 100 µM		3.98 µM	fraction unbound [4]: 0.076; fraction unbound [9]: 0.12
COc1cc([C@H]2CC[C@@H](C(N)=O)N2)ccc1OCc1ccccc1F	-5.2	63.1 µM	10	3.98 µM	fraction unbound [4]: 0.033
NC(=O)[C@@H]1CCCN1Cc1ccc(OCc2ccccc2F)cc1	-5.8	79.4 µM	64		inhibition (INH) [3]: Active
C[C@@H](C(N)=O)N1CCCC1c1ccc(OCc2ccccc2F)cc1 (some centres not stated) [listing 1 of 2 here]		50.1 µM			inhibition (INH) [3]: Active
NC(=O)[C@@H]1CC[C@H](c2ccc(OCc3ccccc3F)cc2F)N1	-5.6	> 100 µM	42	12.6 µM	fraction unbound [4]: 0.009
NC(=O)[C@@H]1CC[C@H](c2ccc(OCc3cccc(F)c3)cc2)N1	-5.5	> 100 µM		3.16 µM	fraction unbound [4]: 0.01; fraction unbound [5]: 0.033
NC(=O)CN1CCOc2cc(OCc3ccccc3)ccc2C1		> 79.4 µM			
NC(=O)[C@@H]1CC[C@H](c2cccc(Oc3ccccc3)c2)N1	-4.7	> 100 µM		63.1 µM	
C[C@@H](Oc1ccc([C@H]2CC[C@@H](C(N)=O)N2)cc1)c1ccccc1	-5.5	31.6 µM	9	3.98 µM	

Structure (SMILES)	log(activity) [1]	IC50 [2]	Selectivity ratio (Homo sapiens)	IC50 [3]	other results
NC(=O)[C@@H]1CC[C@@H](c2ccc(OCc3ccccc3F)cc2)N1	-5.5	100 µM		5.01 µM	
N#Cc1ccc(COc2ccc([C@H]3CC[C@@H](C(N)=O)N3)cc2)cc1	-5	> 63.1 µM		7.94 µM	
NC(=O)[C@@H]1CC[C@H](c2ccc(OCc3ccccc3F)cn2)N1	-4.8	63.1 µM	6	15.8 µM	
NC(=O)C1CCC(c2ccc(OCc3ccccc3F)cc2)N1 (configuration not stated)	-5.4	63.1 to 100 µM			
N#Cc1ccccc1COc1ccc([C@H]2CC[C@@H](C(N)=O)N2)cc1	-5.3	> 63.1 µM		15.8 µM	clearance [6]: 37 mL/min/kg; fraction unbound [4]: 0.063; bioavailability [7]: 39%; fraction unbound [5]: 0.12; Kp [8]: 0.8
C[C@@H](C(N)=O)N1CCCC1c1ccc(OCc2ccccc2F)cc1 (single isomer, unassigned; isomer 2) [listing 1 of 2 here]	-5.9		29		
NC(=O)CN1Cc2ccc(OCc3ccccc3F)cc2C1		> 100 µM			
C[C@@H](C(N)=O)N1CCc2cc(OCc3ccccc3F)ccc2C1		> 79.4 µM			
C[C@@H](C(N)=O)N1CCCC1c1ccc(OCc2ccccc2F)cc1 (single isomer, unassigned; isomer 2) [listing 2 of 2 here]		39.8 µM			
NC(=O)[C@@H]1CC[C@H](c2ccc(OCc3ccc(F)cc3)cc2)N1	-5	> 63.1 µM		7.94 µM	clearance [6]: 91 mL/min/kg; bioavailability [7]: 31%; Kp [8]: 3.5
N#Cc1cc([C@H]2CC[C@@H](C(N)=O)N2)ccc1OCc1ccccc1F	-4.8	> 50.1 µM			
NC(=O)[C@H]1CC[C@H](c2ccc(OCc3ccccc3F)cc2)N1	-5.4	> 79.4 µM		6.31 µM	
NC(=O)[C@@H]1CSC[C@H](c2ccc(OCc3cccc(F)c3)cc2)N1 (racemic)	< -4.05	> 89.1 µM			
NC(=O)C1Cc2cc(OCc3ccccc3F)ccc2CN1 (configuration not stated)	-4.8	20 µM	1.3		
NC(=O)CN1CCCc2cc(OCc3ccccc3F)ccc2C1		> 79.4 µM			
C[C@@H](C(N)=O)N1CCCC1c1ccc(OCc2ccccc2F)cc1 (some centres not stated) [listing 2 of 2 here]	-5.5		14		
C[C@H](NC1CCOc2cc(OCc3ccccc3F)ccc21)C(N)=O (some centres not stated)		> 79.4 µM			
CN1[C@@H](c2ccc(OCc3ccccc3F)cc2)CC[C@H]1C(N)=O	-4.4	> 100 µM	2	50.1 µM	
N#Cc1cccc(COc2ccc([C@H]3CC[C@@H](C(N)=O)N3)cc2)c1	-5.2	> 63.1 µM			
NC(=O)[C@@H]1CC[C@H](c2ccc(OCc3ccccc3)cc2)N1	-5.6	> 63.1 µM	37	7.94 µM	
C[C@H](NC1CCCc2cc(OCc3ccccc3F)ccc21)C(N)=O (some centres not stated)	-5.6	63.1 µM	24		inhibition (INH) [3]: Active
NCC1(CC(=O)O)CCCCC1					Activity (Rattus norvegicus): Active
